Measurements reported in BindingDB's records for doi:10.1021/jm00111a027 (Merck Sharp & Dohme Research Laboratories, 1991).
Non-standard residues stand in square brackets, D forms with d. Residues, ends and D or L forms follow the SMILES beside them. *: point of attachment. NH(2-Me-nonan-4R-yl) = CCCCC[C@H](CC(C)C)N*; NHCH(iBu)2 = CC(C)CC(CC(C)C)N*; X1 = CC(C)CCOC[C@H](CC(C)C)N*; X11 = CCCCC[C@@H](CC(C)C)N*; Leu(ol) = CC(C)C[C@H](N)CO; X4 = CCCCCC[C@H](CC(C)C)N*; X12 = CCCC[C@H](CC(C)C)N*; X8 = CCCC[C@@H](CC(C)C)N*; X9 = CCC[C@@H](CC(C)C)N*; X3 = COC[C@H](CC(C)C)N*; X6 = CCC[C@H](CC(C)C)N*; Piv = CC(C)(C)C(=O)*; X2 = CCCCC(CCCC)N*; X7 = CCCC(CCC)N*

Experiments:
[1] = Compound was evaluated for mitogenic inhibition against Swiss 3T3 murine fibroblast cells.
[2] = target: Gastrin-releasing peptide receptor (Mus musculus, UniProt P21729); experiment: Compound was evaluated for mitogenic inhibition against Swiss 3T3 murine fibroblast cells.
Sequence of Gastrin-releasing peptide receptor (P21729 whole entry): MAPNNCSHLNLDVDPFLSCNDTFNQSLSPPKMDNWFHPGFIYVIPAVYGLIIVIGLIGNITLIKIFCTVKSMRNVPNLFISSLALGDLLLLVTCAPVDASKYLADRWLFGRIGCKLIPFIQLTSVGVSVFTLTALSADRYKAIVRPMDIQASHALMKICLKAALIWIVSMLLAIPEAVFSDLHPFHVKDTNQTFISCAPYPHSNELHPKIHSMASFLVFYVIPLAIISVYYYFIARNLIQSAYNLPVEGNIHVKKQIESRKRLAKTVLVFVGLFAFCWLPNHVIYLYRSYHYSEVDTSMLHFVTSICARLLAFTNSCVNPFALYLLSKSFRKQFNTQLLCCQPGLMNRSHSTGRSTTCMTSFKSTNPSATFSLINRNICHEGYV
How it was run: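 Swiss 3T3 monolayers grown to confluence, then serum-starved in serum-free DMEM for 48 h. Antagonist added together with 3 nM N-acetyl-GRP-20-27 amide and 23 nM [3H]thymidine. After a further 48 h, cells detached with trypsin/5 mM EDTA and filter-harvested; [3H]thymidine uptake measured. IC50 is the mean of at least two independent experiments.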

[3] = Compound was evaluated for mitogenic inhibition against Swiss 3T3 murine fibroblast cells.; remark: listed apart in the source

Row | SMILES | IC50 [1] [nM] | further results
1 | CCCCC[C@H](CC(C)C)NC(=O)[C@H](Cc1cnc[nH]1)NC(=O)CNC(=O)[C@@H](NC(=O)[C@H](C)NC(=O)[C@H](Cc1c[nH]c2ccccc12)NC(=O)[C@H](Cc1cnc[nH]1)NC(=O)C(C)(C)C)C(C)C [2-{2-[2-[2-(2,2-Dimethyl-propionylamino)-3-(3H-imidazol-4-yl)-propionylamino]-3-(1H-indol-3-yl)-propionylamino]-propionylamino}-N-{[2-(3H-imidazol-4-yl)-1-(1-isobutyl-hexylcarbamoyl)-ethylcarbamoyl]-methyl}-3-methyl-butyramide] (Piv-HWAVGH-{NH(2-Me-nonan-4R-yl)}) | 0.6 | –
2 | CC(=O)N[C@@H](Cc1c[nH]cn1)C(=O)N[C@@H](Cc1c[nH]c2ccccc12)C(=O)N[C@@H](C)C(=O)N[C@H](C(=O)NCC(=O)N[C@@H](Cc1c[nH]cn1)C(=O)N[C@H](COCCC(C)C)CC(C)C)C(C)C [2-{2-[2-[2-Acetylamino-3-(3H-imidazol-4-yl)-propionylamino]-3-(1H-indol-3-yl)-propionylamino]-propionylamino}-N-({2-(3H-imidazol-4-yl)-1-[3-methyl-1-(3-methyl-butoxymethyl)-butylcarbamoyl]-ethylcarbamoyl}-methyl)-3-methyl-butyramide] (Ac-HWAVGH-X1) | – | IC50 [2]: 32 nM
3 | CCCC[C@@H](CC(C)C)NC(=O)[C@H](Cc1c[nH]cn1)NC(=O)CNC(=O)[C@@H](NC(=O)[C@H](C)NC(=O)[C@H](Cc1c[nH]c2ccccc12)NC(=O)[C@H](Cc1c[nH]cn1)NC(C)=O)C(C)C [2-{2-[2-[2-Acetylamino-3-(3H-imidazol-4-yl)-propionylamino]-3-(1H-indol-3-yl)-propionylamino]-propionylamino}-N-{[2-(3H-imidazol-4-yl)-1-(1-isobutyl-pentylcarbamoyl)-ethylcarbamoyl]-methyl}-3-methyl-butyramide] (Ac-HWAVGH-X8) | 6 | –
4 | CCOC[C@H](CC(C)C)NC(=O)[C@H](Cc1c[nH]cn1)NC(=O)[C@H](C)NC(=O)[C@@H](NC(=O)[C@H](C)NC(=O)[C@H](Cc1c[nH]c2ccccc12)NC(=O)[C@H](Cc1c[nH]cn1)NC(C)=O)C(C)C [2-{2-[2-[2-Acetylamino-3-(3H-imidazol-4-yl)-propionylamino]-3-(1H-indol-3-yl)-propionylamino]-propionylamino}-N-{1-[1-(1-ethoxymethyl-3-methyl-butylcarbamoyl)-2-(3H-imidazol-4-yl)-ethylcarbamoyl]-ethyl}-3-methyl-butyramide] | > 300 | –
5 | CCC[C@H](CC(C)C)NC(=O)[C@H](Cc1cnc[nH]1)NC(=O)CNC(=O)[C@@H](NC(=O)[C@H](C)NC(=O)[C@H](Cc1c[nH]c2ccccc12)NC(=O)[C@H](Cc1cnc[nH]1)NC(C)=O)C(C)C [2-{2-[2-[2-Acetylamino-3-(3H-imidazol-4-yl)-propionylamino]-3-(1H-indol-3-yl)-propionylamino]-propionylamino}-N-{[2-(3H-imidazol-4-yl)-1-(3-methyl-1-propyl-butylcarbamoyl)-ethylcarbamoyl]-methyl}-3-methyl-butyramide] (Ac-HWAVGH-X6) | 10 | –
6 | CCCCC(CCCC)NC(=O)[C@H](Cc1cnc[nH]1)NC(=O)CNC(=O)[C@@H](NC(=O)[C@H](C)NC(=O)[C@H](Cc1c[nH]c2ccccc12)NC(=O)[C@H](Cc1cnc[nH]1)NC(C)=O)C(C)C [2-{2-[2-[2-Acetylamino-3-(3H-imidazol-4-yl)-propionylamino]-3-(1H-indol-3-yl)-propionylamino]-propionylamino}-N-{[1-(1-butyl-pentylcarbamoyl)-2-(3H-imidazol-4-yl)-ethylcarbamoyl]-methyl}-3-methyl-butyramide] (Ac-HWAVGH-X2) | – | IC50 [3]: 11 nM
7 | CCCC(CCC)NC(=O)[C@H](Cc1cnc[nH]1)NC(=O)CNC(=O)[C@@H](NC(=O)[C@H](C)NC(=O)[C@H](Cc1c[nH]c2ccccc12)NC(=O)[C@H](Cc1cnc[nH]1)NC(C)=O)C(C)C [2-{2-[2-[2-Acetylamino-3-(3H-imidazol-4-yl)-propionylamino]-3-(1H-indol-3-yl)-propionylamino]-propionylamino}-N-{[2-(3H-imidazol-4-yl)-1-(1-propyl-butylcarbamoyl)-ethylcarbamoyl]-methyl}-3-methyl-butyramide] (Ac-HWAVGH-X7) | 80 | –
8 | CCOC(=O)[C@H](CC(C)C)NC(=O)[C@H](Cc1c[nH]cn1)NC(=O)CNC(=O)[C@@H](NC(=O)[C@H](C)NC(=O)[C@H](Cc1c[nH]c2ccccc12)NC(=O)[C@H](Cc1c[nH]cn1)NC(C)=O)C(C)C [2-[2-[2-(2-{2-[2-[2-Acetylamino-3-(3H-imidazol-4-yl)-propionylamino]-3-(1H-indol-3-yl)-propionylamino]-propionylamino}-3-methyl-butyrylamino)-acetylamino]-3-(3H-imidazol-4-yl)-propionylamino]-4-methyl-pentanoic acid ethyl ester] (Ac-HWAVGHL-OEt) | 20 | –
9 | CCCC[C@H](CC(C)C)NC(=O)[C@H](Cc1cnc[nH]1)NC(=O)CNC(=O)[C@@H](NC(=O)[C@H](C)NC(=O)[C@H](Cc1c[nH]c2ccccc12)NC(=O)[C@H](Cc1cnc[nH]1)NC(C)=O)C(C)C [2-{2-[2-[2-Acetylamino-3-(3H-imidazol-4-yl)-propionylamino]-3-(1H-indol-3-yl)-propionylamino]-propionylamino}-N-{[2-(3H-imidazol-4-yl)-1-(1-isobutyl-pentylcarbamoyl)-ethylcarbamoyl]-methyl}-3-methyl-butyramide] (Ac-HWAVGH-X12) | – | IC50 [3]: 3 nM
10 | COC[C@H](CC(C)C)NC(=O)[C@H](Cc1c[nH]cn1)NC(=O)CNC(=O)[C@@H](NC(=O)[C@H](C)NC(=O)[C@H](Cc1c[nH]c2ccccc12)NC(=O)[C@H](Cc1c[nH]cn1)NC(C)=O)C(C)C [2-{2-[2-[2-Acetylamino-3-(3H-imidazol-4-yl)-propionylamino]-3-(1H-indol-3-yl)-propionylamino]-propionylamino}-N-{[2-(3H-imidazol-4-yl)-1-(1-methoxymethyl-3-methyl-butylcarbamoyl)-ethylcarbamoyl]-methyl}-3-methyl-butyramide] (Ac-HWAVGH-X3) | 91 | –
11 | CC(=O)N[C@@H](Cc1c[nH]cn1)C(=O)N[C@@H](Cc1c[nH]c2ccccc12)C(=O)N[C@@H](C)C(=O)N[C@H](C(=O)NCC(=O)N[C@@H](Cc1c[nH]cn1)C(=O)N[C@H](CO)CC(C)C)C(C)C [2-{2-[2-[2-Acetylamino-3-(3H-imidazol-4-yl)-propionylamino]-3-(1H-indol-3-yl)-propionylamino]-propionylamino}-N-{[1-(1-hydroxymethyl-3-methyl-butylcarbamoyl)-2-(3H-imidazol-4-yl)-ethylcarbamoyl]-methyl}-3-methyl-butyramide] (Ac-HWAVGH[Leu(ol)]) | 300 | –
12 | CC(=O)N[C@@H](Cc1cnc[nH]1)C(=O)N[C@@H](Cc1c[nH]c2ccccc12)C(=O)N[C@@H](C)C(=O)N[C@H](C(=O)NCC(=O)N[C@@H](Cc1cnc[nH]1)C(=O)NC(CC(C)C)CC(C)C)C(C)C [2-{2-[2-[2-Acetylamino-3-(3H-imidazol-4-yl)-propionylamino]-3-(1H-indol-3-yl)-propionylamino]-propionylamino}-N-{[2-(3H-imidazol-4-yl)-1-(1-isobutyl-3-methyl-butylcarbamoyl)-ethylcarbamoyl]-methyl}-3-methyl-butyramide] (Ac-HWAVGH-{NHCH(iBu)2}) | – | IC50 [3]: 8 nM

Continued, in another order:

Row | IC50 [1] [nM] | SMILES | further results
13 | 7 | CCCCCC[C@H](CC(C)C)NC(=O)[C@H](Cc1cnc[nH]1)NC(=O)CNC(=O)[C@@H](NC(=O)[C@H](C)NC(=O)[C@H](Cc1c[nH]c2ccccc12)NC(=O)[C@H](Cc1cnc[nH]1)NC(C)=O)C(C)C [2-{2-[2-[2-Acetylamino-3-(3H-imidazol-4-yl)-propionylamino]-3-(1H-indol-3-yl)-propionylamino]-propionylamino}-N-{[2-(3H-imidazol-4-yl)-1-(1-isobutyl-heptylcarbamoyl)-ethylcarbamoyl]-methyl}-3-methyl-butyramide] (Ac-HWAVGH-X4) | –
14 | 22 | CCCCC[C@@H](CC(C)C)NC(=O)[C@H](Cc1cnc[nH]1)NC(=O)CNC(=O)[C@@H](NC(=O)[C@H](C)NC(=O)[C@H](Cc1c[nH]c2ccccc12)NC(=O)[C@H](Cc1cnc[nH]1)NC(C)=O)C(C)C [2-{2-[2-[2-Acetylamino-3-(3H-imidazol-4-yl)-propionylamino]-3-(1H-indol-3-yl)-propionylamino]-propionylamino}-N-{[2-(3H-imidazol-4-yl)-1-(1-isobutyl-hexylcarbamoyl)-ethylcarbamoyl]-methyl}-3-methyl-butyramide] (Ac-HWAVGH-X11) | –
15 | 4 | CCCCC[C@H](CC(C)C)NC(=O)[C@H](Cc1cnc[nH]1)NC(=O)CNC(=O)[C@@H](NC(=O)[C@H](C)NC(=O)[C@H](Cc1c[nH]c2ccccc12)NC(=O)[C@H](Cc1cnc[nH]1)NC(C)=O)C(C)C [2-{2-[2-[2-Acetylamino-3-(3H-imidazol-4-yl)-propionylamino]-3-(1H-indol-3-yl)-propionylamino]-propionylamino}-N-{[2-(3H-imidazol-4-yl)-1-(1-isobutyl-hexylcarbamoyl)-ethylcarbamoyl]-methyl}-3-methyl-butyramide] (Ac-HWAVGH-{NH(2-Me-nonan-4R-yl)}) | –
16 | 35 | CCC[C@@H](CC(C)C)NC(=O)[C@H](Cc1cnc[nH]1)NC(=O)CNC(=O)[C@@H](NC(=O)[C@H](C)NC(=O)[C@H](Cc1c[nH]c2ccccc12)NC(=O)[C@H](Cc1cnc[nH]1)NC(C)=O)C(C)C [2-{2-[2-[2-Acetylamino-3-(3H-imidazol-4-yl)-propionylamino]-3-(1H-indol-3-yl)-propionylamino]-propionylamino}-N-{[2-(3H-imidazol-4-yl)-1-(3-methyl-1-propyl-butylcarbamoyl)-ethylcarbamoyl]-methyl}-3-methyl-butyramide] (Ac-HWAVGH-X9) | –
